Values after ≈ are worked out from the molar mass of the structure shown. Active and inactive are the calls of the source. No cut-off for these calls is given here.
Columns and labels:
[1] = target: T1, Cytochrome b-c1 complex subunit 7 (Homo sapiens, UniProt P14927); test: Modulation of UQCRB in human HepG2 cells assessed as inhibition of HIF-1alpha for 4 hrs under 1%O2 by Western blot analysis; type: cell-based
T1 sequence (P14927 whole entry): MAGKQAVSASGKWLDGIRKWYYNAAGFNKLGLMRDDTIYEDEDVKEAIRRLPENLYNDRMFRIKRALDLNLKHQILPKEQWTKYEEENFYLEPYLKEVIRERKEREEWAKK
How it was run: (§1)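 HepG2 cells pretreated with compound for 30 min, then exposed to 1% O₂ for 4 h. HIF-1α and tubulin measured by Western blot and quantified by densitometry.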

[2] = Thermodynamic solubility in H2O by HPLC; type: physicochemical; details: water; read-out: Therm_solubility
Mus musculus = test: Toxicity in human U87MG cells implanted into Balb C mouse assessed as body weight loss at 20 mg/kg, ip every other day measured on day 18; type: organism-based, U-87MG ATCC; design: dose 20 mg/kg, route intraperitoneal; details: in vivo
How it was run: (§2)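 Female athymic Balb C nu/nu mice, 4 weeks old, implanted subcutaneously in the dorsal flank with 5 × 10⁶ U87MG cells in PBS/Matrigel (1:1). At palpable tumors (50−100 mm³), randomized into two groups (n = 8). Dosed intraperitoneally with vehicle or 20 mg/kg every other day. Tumor volume and body weight followed over 17 days.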

[3] = Antitumor activity against human U87MG cells assessed as inhibition of cell growth after 72 hrs by MTT assay; type: functional, cell-based, U-87MG ATCC; details: U-87 MG
[4] = Thermodynamic solubility in PBS by HPLC; type: physicochemical; details: read-out: Therm_solubility
Chorioallantoic membrane [5] = test: Toxicity in chicken chorioallantoic membrane assessed as induction of rupture of pre-existing vessels; type: cell membranes, Gallus gallus; details: in vivo
HUVEC [6] = test: Toxicity in HUVEC assessed as reduction in cell viability by trypan blue staining method; type: cell-based; details: human
How it was run: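 HUVECs tested by trypan blue staining, run in parallel with the VEGF-stimulated invasion and tube formation assays at the same concentrations.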

HepG2 [7] = test: Cytotoxicity against human HepG2 cells assessed as effect on cell viability at 1 to 20 uM after 72 hrs by MTT assay; type: cell-based; details: hepg2, 72 h
U-87MG ATCC [8] = test: Antitumor activity against human U87MG cells implanted into Balb C mouse assessed as decrease in microvessel density at 20 mg/kg, ip every other day measured on day 18; type: functional, organism-based; design: dose 20 mg/kg
HUVEC [9] = test: Antiangiogenic activity in HUVEC assessed as inhibition of VEGF-induced tube formation by optical microscopy; type: functional, cell-based; details: Homo sapiens
How it was run: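 Serum-starved HUVECs on Matrigel, VEGF-stimulated with or without compound. Connected cells counted in random fields at 100× and divided by total cells in the same field. Basal tube formation in serum-free medium normalized to 100%. Mean ± SE of three independent experiments.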

U-87MG ATCC [10] = test: Antitumor activity against human U87MG cells implanted into Balb C mouse assessed as CD31 expression in tumor at 20 mg/kg, ip every other day measured on day 18 by immunohistochemical staining; type: functional, organism-based; design: dose 20 mg/kg
How it was run: (§3)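 Paraffin tumor sections (4 μm) incubated overnight at 4 °C with anti-CD31, anti-HIF-1α or anti-VEGF antibodies. Then FITC- or Alexa-conjugated secondary antibodies for 45 min at room temperature, with DAPI counterstain.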

[11] = target: T2, Cytochrome b-c1 complex subunit 7 (Homo sapiens) (UniProt P14927); test: Modulation of UQCRB in human HepG2 cells assessed as inhibition of HIF-1alpha accumulation at 1 to 10 uM for 4 hrs under 1%O2 by Western blot analysis; type: cell-based; how it was run: as §1
T2 sequence (whole entry): T1 sequence (P14927 whole entry)

Chorioallantoic membrane [12] = test: Antiangiogenic activity in chicken chorioallantoic membrane assessed as inhibition of blood vessel formation (reference value: 23%); type: functional, cell membranes; details: Gallus gallus, dose or concentration not given here
How it was run: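 Fertilized chick eggs held at 37 °C in a humidified incubator; about 2 mL albumin withdrawn on day 3. Compound-loaded Thermanox coverslips placed on the CAM of 4.5-day embryos; retinoic acid served as positive control. Result given as percent positive eggs of eggs tested.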

U-87MG ATCC [13] = test: Antitumor activity against human U87MG cells implanted into Balb C mouse assessed as inhibition of tumor growth at 20 mg/kg, ip every other day measured on day 18; type: functional, organism-based; design: dose 20 mg/kg; how it was run: as §2
[14] = target: T2, Cytochrome b-c1 complex subunit 7 (Homo sapiens); test: Binding affinity to UQCRB in human HepG2 cells assessed as inhibition of hypoxia-induced mitochondrial ROS generation under 1%O2 for 10 mins after 30 mins by MitoSOX Red fluorescence assay; type: cell-based
How it was run: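 HepG2 cells pretreated with compound for 30 min, then held at 1% O₂ for 10 min. Loaded with MitoSOX Red (5 μM) for 10 min, lysed and centrifuged. Fluorescence of protein-normalized supernatant read at ex 510 / em 580 nm. Mean ± SE of three independent experiments.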

U-87MG ATCC [15] = test: Antitumor activity against human U87MG cells implanted into Balb C mouse assessed as HIF1alpha expression in tumor at 20 mg/kg, ip every other day measured on day 18 by immunohistochemical staining; type: functional, organism-based; design: dose 20 mg/kg; how it was run: as §3
HUVEC [16] = test: Antiangiogenic activity in HUVEC assessed as inhibition of VEGF-induced invasion by Transwell chyamber system; type: functional, cell-based; details: Homo sapiens
How it was run: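 HUVECs serum-starved, then stimulated with VEGF with or without compound. Invasion measured in Transwell chambers with 8.0 μm pore polycarbonate filter inserts; invaded cells counted by light microscope at 100×. Basal invasiveness of HUVECs in serum-free medium normalized to 100%. Mean ± SE of three independent experiments.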

U-87MG ATCC [17] = test: Antitumor activity against human U87MG cells implanted into Balb C mouse assessed as VEGF expression in tumor at 20 mg/kg, ip every other day measured on day 18 by immunohistochemical staining; type: functional, organism-based; design: dose 20 mg/kg; how it was run: as §3
[18] = target: T2, Cytochrome b-c1 complex subunit 7 (Homo sapiens); test: Displacement of biotin-labeled terpestacin from UQCRB (unknown origin) by surface plasmon resonance; details: concentration not given here
How it was run: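 Biotin (control) and biotinylated terpestacin immobilized on a streptavidin sensor chip. Competitor (25 μM) incubated with purified UQCRB (25 μM) in pH 7.4 buffer (10 mM HEPES, 150 mM NaCl, 3 mM EDTA). Complexes injected at 30 μL/min; chip regenerated with 50 mM NaOH. Binding taken as resonance on biotinylated terpestacin minus resonance on biotin.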

HepG2 [19] = test: Inhibition of hypoxia-induced VEGF expression in human HepG2 cells at 1 to 5 uM for 30 mins followed by 1%O2 for 16 hrs by ELISA; type: functional, cell-based
How it was run: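 HepG2 cells pretreated with compound for 30 min, then exposed to 1% O₂ for 16 h. VEGF protein in culture supernatant measured by VEGF-specific ELISA. Mean ± SE of three independent experiments.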

## CC(C)(C)c1ccc(S(=O)(=O)Nc2ccccc2O)cc1
[1]
  IC50: 8 µM

## O=S(=O)(Nc1ccc([O-])cc1)c1ccc(-c2ccccc2)cc1.[K+]
[2]
  solubility thermodynamic: > 500 µg/mL
Mus musculus
  Activity: Non-toxic
[1]
  IC50: 5 µM
[3]
  IC50: 12.5 µM
[4]
  solubility thermodynamic: 108 µg/mL

## O=S(=O)(Nc1ccc(O)cc1)c1ccc(-c2ccccc2)cc1 [listing 1 of 2 here]
Chorioallantoic membrane [5]
  Activity: Non-toxic
HUVEC [6]
  Activity: Non-toxic
[2]
  solubility thermodynamic: < 2.06 µg/mL
[1]
  IC50: 2.5 µM
[4]
  solubility thermodynamic: < 2.06 µg/mL
HepG2 [7]
  Activity: Non-toxic

## O=S(=O)(Nc1ccc(O)cc1)c1ccc2ccccc2c1
[1]
  IC50: > 20 µM

## O=S(=O)(Nc1ccc(O)cc1)c1ccc(-c2ccccc2)cc1 [listing 2 of 2 here]
U-87MG ATCC [8]
  inhibition: Active
HUVEC [9]
  inhibition: Dose-dependent effect
U-87MG ATCC [10]
  inhibition: Active
[11]
  inhibition: Active
Chorioallantoic membrane [12]
  inhibition: 69%
U-87MG ATCC [13]
  inhibition: Active
[14]
  inhibition: Dose-dependent effect
U-87MG ATCC [15]
  inhibition: Active
HUVEC [16]
  inhibition: Dose-dependent effect
U-87MG ATCC [17]
  inhibition: Active
[18]
  inhibition: 40%
HepG2 [19]
  inhibition: Active

## O=C(O)c1cc(NS(=O)(=O)c2ccc(-c3ccccc3)cc2)ccc1O
[1]
  IC50: > 20 µM

## CC(C)(C)c1ccc(S(=O)(=O)Nc2ccc(O)c3ncccc23)cc1
[1]
  IC50: 20 µM
[4]
  solubility thermodynamic: 12.8 µg/mL (≈ 36 µM)

## Cc1ccc(S(=O)(=O)Nc2ccc(O)cc2)cc1
[1]
  IC50: > 20 µM

## O=S(=O)(Nc1cccc2c(O)cccc12)c1ccc(-c2ccccc2)cc1
[1]
  IC50: > 20 µM

## O=S(=O)(Nc1ccc(O)cc1)c1cccc2cccnc12
[1]
  IC50: > 20 µM

## O=S(=O)(Nc1ccc(O)c2ncccc12)c1ccc(-c2ccccc2)cc1
[1]
  IC50: 20 µM
[4]
  solubility thermodynamic: 7.26 µg/mL (≈ 19.3 µM)

## CC(C)(C)c1ccc(S(=O)(=O)Nc2ccc(O)c3ccccc23)cc1
[1]
  IC50: > 20 µM

## CC(C)(C)c1ccc(S(=O)(=O)Nc2cccc(O)c2)cc1
[1]
  IC50: 8 µM

## O=S(=O)(Nc1cccc2ccc(O)cc12)c1ccc(-c2ccccc2)cc1
[1]
  IC50: > 20 µM

## O=S(=O)(Nc1ccc(O)c2ccccc12)c1ccc(-c2ccccc2)cc1
[1]
  IC50: > 20 µM

## O=S(=O)(Nc1ccc(O)c(Cl)c1)c1ccc(-c2ccccc2)cc1
[1]
  IC50: > 20 µM

## CCc1ccc(S(=O)(=O)Nc2ccc(O)cc2)cc1
[1]
  IC50: > 20 µM

## CC1=C(/C=C/C(C)=C/C=C/C(C)=C/C(=O)O)C(C)(C)CCC1
Chorioallantoic membrane [12]
  inhibition: 67%

## CC(C)(C)c1ccc(S(=O)(=O)Nc2ccc(O)cc2)cc1
HUVEC [9]
  inhibition: Dose-dependent effect
Chorioallantoic membrane [5]
  Activity: Non-toxic
HUVEC [6]
  Activity: Non-toxic
[11]
  inhibition: Active
Chorioallantoic membrane [12]
  inhibition: 65%
[14]
  inhibition: Dose-dependent effect
[1]
  IC50: 5 µM
[4]
  solubility thermodynamic: 26.7 µg/mL (≈ 87.6 µM)
HUVEC [16]
  inhibition: Dose-dependent effect
[18]
  inhibition: 40%
HepG2 [19]
  inhibition: Active
HepG2 [7]
  Activity: Non-toxic

## O=S(=O)(Nc1ccc(O)c(F)c1)c1ccc(-c2ccccc2)cc1
[1]
  IC50: > 20 µM
